Legend:
HepG2 cells = assay: MTT cell viability assay; assay type: cell-based, human; details: 0−100 μM, data not shown
Procedure, shortened: (§1)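 Viability was read as MTT tetrazolium reduction in confluent HepG2 (RPMI 1640) or LS180 (Eagle's MEM with Earle's balanced salts) cells at 37 °C, 5% CO2. Test compound was given at 0–100 µmol/L from DMSO stock; final DMSO ≤0.1%.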

LS180 cells = assay: MTT cell viability assay; assay type: cell-based, human; details: 0−100 μM, data not shown
Procedure, shortened: as §1

[1] = test system: CYP1A1, CYP1A2, CYP1B1 (EROD activity); assay: EROD activity in intact HepG2 cells; assay type: cell-based, human; details: 24 hours; for inhibition of TCDD (PAH)-induced EROD activity: 50 μM compound + 250 pmol TCDD; for induction of EROD activity: 50 μM compound alone
CYP1A1 = biological target: T1, CYP1A1 (Homo sapiens, UniProt P04798); assay: Recombinant CYP1A1 Supersomes EROD activity; assay type: biochemical; details: for change of Vmax with increasing compound concentration / nature of CYP1A1 inhibition (Michaelis-Menten kinetic analysis): recombinant CYP1A1 Supersomes
T1 sequence (P04798 1-512): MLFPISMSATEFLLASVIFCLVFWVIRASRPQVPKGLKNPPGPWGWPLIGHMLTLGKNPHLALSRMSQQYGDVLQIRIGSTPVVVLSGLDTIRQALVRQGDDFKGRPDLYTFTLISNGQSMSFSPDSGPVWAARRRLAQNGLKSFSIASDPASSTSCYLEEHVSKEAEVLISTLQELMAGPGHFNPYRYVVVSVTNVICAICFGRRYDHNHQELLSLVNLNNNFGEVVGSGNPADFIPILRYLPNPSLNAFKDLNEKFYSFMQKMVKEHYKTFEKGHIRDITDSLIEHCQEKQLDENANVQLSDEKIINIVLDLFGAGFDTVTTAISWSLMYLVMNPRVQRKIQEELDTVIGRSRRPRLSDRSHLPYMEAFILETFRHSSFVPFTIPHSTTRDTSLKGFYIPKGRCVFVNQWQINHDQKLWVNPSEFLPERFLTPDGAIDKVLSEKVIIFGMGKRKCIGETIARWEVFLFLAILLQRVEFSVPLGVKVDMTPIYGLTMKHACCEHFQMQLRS

CYP1B1 = biological target: T2, CYP1B1 (Homo sapiens, UniProt Q16678); assay: Recombinant CYP1B1 Supersomes EROD activity; assay type: biochemical
T2 sequence (Q16678 1-543): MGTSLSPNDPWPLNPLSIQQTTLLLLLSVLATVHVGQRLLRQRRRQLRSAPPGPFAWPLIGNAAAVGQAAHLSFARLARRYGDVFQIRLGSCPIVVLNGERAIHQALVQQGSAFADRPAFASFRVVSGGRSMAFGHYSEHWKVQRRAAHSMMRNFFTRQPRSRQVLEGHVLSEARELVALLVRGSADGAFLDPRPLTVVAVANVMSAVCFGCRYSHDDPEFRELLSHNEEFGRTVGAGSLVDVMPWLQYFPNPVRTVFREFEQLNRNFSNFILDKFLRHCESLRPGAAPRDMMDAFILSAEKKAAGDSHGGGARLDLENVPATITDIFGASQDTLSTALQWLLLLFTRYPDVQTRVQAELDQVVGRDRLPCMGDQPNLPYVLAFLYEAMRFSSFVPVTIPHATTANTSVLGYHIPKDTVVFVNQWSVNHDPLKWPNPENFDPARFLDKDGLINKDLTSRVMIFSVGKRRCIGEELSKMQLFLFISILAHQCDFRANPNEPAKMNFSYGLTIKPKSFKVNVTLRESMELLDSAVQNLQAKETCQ

CYP1A2 = biological target: T3, CYP1A2 (Homo sapiens, UniProt P05177); assay: Recombinant CYP1A2 Supersomes EROD activity; assay type: biochemical
T3 sequence (P05177 1-516): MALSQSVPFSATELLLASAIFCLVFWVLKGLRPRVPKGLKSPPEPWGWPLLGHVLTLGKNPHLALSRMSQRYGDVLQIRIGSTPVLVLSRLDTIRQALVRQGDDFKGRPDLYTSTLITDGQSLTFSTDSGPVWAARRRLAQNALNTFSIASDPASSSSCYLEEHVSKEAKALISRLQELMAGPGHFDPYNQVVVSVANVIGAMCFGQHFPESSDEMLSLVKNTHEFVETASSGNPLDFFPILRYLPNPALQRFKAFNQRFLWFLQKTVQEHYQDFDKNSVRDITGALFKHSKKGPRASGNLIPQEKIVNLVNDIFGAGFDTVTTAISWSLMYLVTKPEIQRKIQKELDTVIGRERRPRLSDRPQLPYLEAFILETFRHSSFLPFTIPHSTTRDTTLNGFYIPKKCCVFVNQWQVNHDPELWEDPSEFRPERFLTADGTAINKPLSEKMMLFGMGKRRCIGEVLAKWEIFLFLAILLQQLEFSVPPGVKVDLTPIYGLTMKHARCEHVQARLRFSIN

G6PD mRNA = G6PD mRNA expression by RT-PCR in HepG2 cells; assay type: cell-based, human; details: 50 μM, 24 hours, over 18S RNA control
CYP1A1 mRNA [2] = assay: CYP1A1 mRNA expression by RT-PCR in HepG2 cells; details: co-treatment with 250 pmol TCDD or 1 μM DMBA, 24 hours
CYP1A2 mRNA [3] = assay: CYP1A2 mRNA expression by RT-PCR in HepG2 cells; details: co-treatment with 250 pmol TCDD or 1 μM DMBA, 24 hours
CYP1B1 mRNA [4] = assay: CYP1B1 mRNA expression by RT-PCR in HepG2 cells; details: 24 hours; for effect on TCDD- and DMBA-induced CYP1B1 mRNA expression: co-treatment with 250 pmol TCDD or 1 μM DMBA
CYP1A1 mRNA [5] = assay: CYP1A1 mRNA expression by RT-PCR in LS180 cells; details: co-treatment with 250 pmol TCDD or 1 μM DMBA, 24 hours
CYP1A2 mRNA [6] = assay: CYP1A2 mRNA expression by RT-PCR in LS180 cells; details: co-treatment with 250 pmol TCDD or 1 μM DMBA, 24 hours
CYP1B1 mRNA [7] = assay: CYP1B1 mRNA expression by RT-PCR in LS180 cells; details: 24 hours; for effect on TCDD- and DMBA-induced CYP1B1 mRNA expression: co-treatment with 250 pmol TCDD or 1 μM DMBA
[8] = test system: CYP1A1 heterogeneous nuclear RNA (hnCYP1A1); assay: CYP1A1 gene transcription rate; details: HepG2; co-treatment with 250 pmol TCDD or 1 μM DMBA
phase II genes = assay: Phase II gene expression; assay type: cell-based, human; details: RT-PCR
[9] = rats; cited from earlier work
[10] = biological target: T4, aryl hydrocarbon receptor (AhR) (Homo sapiens, UniProt P35869); assay: Chromatin immunoprecipitation; details: HepG2; 50 μM compound + 10 nmol TCDD; 90 minutes; TCDD alone 6.2-fold
T4 sequence (P35869 11-848): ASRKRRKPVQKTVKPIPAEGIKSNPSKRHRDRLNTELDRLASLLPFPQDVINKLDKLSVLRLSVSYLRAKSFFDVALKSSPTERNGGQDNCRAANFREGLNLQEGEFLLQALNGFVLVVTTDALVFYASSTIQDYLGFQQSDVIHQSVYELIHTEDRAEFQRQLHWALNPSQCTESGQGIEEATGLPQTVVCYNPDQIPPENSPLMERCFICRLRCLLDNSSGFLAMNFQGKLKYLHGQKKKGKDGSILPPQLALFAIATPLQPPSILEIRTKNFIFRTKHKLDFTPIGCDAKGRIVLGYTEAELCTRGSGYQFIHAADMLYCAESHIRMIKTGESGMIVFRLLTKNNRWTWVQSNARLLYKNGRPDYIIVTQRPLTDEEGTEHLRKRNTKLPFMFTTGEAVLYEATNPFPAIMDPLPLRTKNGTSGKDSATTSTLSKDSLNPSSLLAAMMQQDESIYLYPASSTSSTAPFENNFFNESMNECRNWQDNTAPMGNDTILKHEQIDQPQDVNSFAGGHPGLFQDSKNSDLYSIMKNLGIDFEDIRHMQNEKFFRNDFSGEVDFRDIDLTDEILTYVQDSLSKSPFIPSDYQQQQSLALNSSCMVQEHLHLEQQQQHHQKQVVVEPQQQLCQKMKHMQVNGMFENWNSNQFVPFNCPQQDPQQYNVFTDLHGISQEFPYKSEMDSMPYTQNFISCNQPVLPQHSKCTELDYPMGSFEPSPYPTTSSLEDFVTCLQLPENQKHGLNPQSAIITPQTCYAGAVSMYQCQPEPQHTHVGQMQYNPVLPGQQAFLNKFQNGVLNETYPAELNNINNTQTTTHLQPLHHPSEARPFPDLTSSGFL

[11] = test system: catalase and glutathione reductase; details: 25 μM; cited from earlier work
[12] = test system: CYP1A1 heterogeneous nuclear RNA (hnCYP1A1)

For `CC1=C(CC(=O)Oc2ccc(-c3cc(=S)ss3)cc2)c2cc(F)ccc2/C1=C\c1ccc([S+](C)[O-])cc1` (stereo not shown) [ACS 18, (Z)-5-Fluoro-2-methyl-1-[[4-(methylsulfinyl)phenyl]-methylene]-1H-indene-3-acetic acid 4-(5-thioxo-5H-[1,2]dithiol-3-yl)-phenyl ester], the “cell viability (MTT)” value (HepG2 cells) was “non-toxic”, the “cell viability (MTT)” value (LS180 cells) was “non-toxic” and the “inhibition of TCDD (PAH)-induced EROD activity” value (from here on “inhibition of TCDD”) [1] was “inhibited”. The “induction of EROD activity” value [1] was 0.46 +/− 0.01 pmoles/min/well, the IC50 (CYP1A1) was 40 nM and the “change of Vmax with increasing compound concentration” value (CYP1A1) was “unchanged”. The “nature of CYP1A1 inhibition (Michaelis-Menten kinetic analysis)” value (CYP1A1) was “competitive”, the IC50 (CYP1B1) was 230 nM and the IC50 (CYP1A2) was 3100 nM. The “increase in G6PD mRNA expression” value (G6PD mRNA) was 1.5 fold, the “effect on TCDD- and DMBA-induced CYP1A1 mRNA expression” value (CYP1A1 mRNA [2]) was “similar” and the “effect on TCDD- and DMBA-induced CYP1A2 mRNA expression” value (CYP1A2 mRNA [3]) was “similar”. The “effect on TCDD- and DMBA-induced CYP1B1 mRNA expression” value (CYP1B1 mRNA [4]) was “similar”, the “effect on TCDD- and DMBA-induced CYP1A1 mRNA expression” value (CYP1A1 mRNA [5]) was “similar” and the “effect on TCDD- and DMBA-induced CYP1A2 mRNA expression” value (CYP1A2 mRNA [6]) was “similar”. For the same compound, the “effect on TCDD- and DMBA-induced CYP1B1 mRNA expression” value (CYP1B1 mRNA [7]) was “similar” and the “effect on TCDD- and DMBA-stimulated hnCYP1A1 expression” value [8] was “similar”.
In the case of `[Na+].[SH-]` [NaHS], the “inhibition of TCDD” value [1] is reported as “not inhibited”.
With `O=C(Cc1ccccc1Nc1c(Cl)cccc1Cl)Oc1ccc(-c2cc(=S)ss2)cc1` [ACS 15, 2-[(2,6-dichlorophenyl)amino]benzeneacetic acid 4-(3H-1,2,dithiol-3-thione-5-yl)phenyl ester] the “cell viability (MTT)” value (HepG2 cells) was “non-toxic”, the “cell viability (MTT)” value (LS180 cells) was “non-toxic” and the “inhibition of TCDD” value [1] was “inhibited”. The “change of Vmax with increasing compound concentration” value (CYP1A1) was “unchanged”, the “nature of CYP1A1 inhibition (Michaelis-Menten kinetic analysis)” value (CYP1A1) was “competitive” and the “effect on phase II gene expression” value (phase II genes) was “No significant increases”. For the same compound, the “less gastro-intestinal damage than diclofenac” value [9] was greater than 90%, the “effect on TCDD- and DMBA-induced CYP1A1 mRNA expression” value (CYP1A1 mRNA [2]) was “inhibited in a concentration-dependent manner” and the “effect on TCDD- and DMBA-induced CYP1A2 mRNA expression” value (CYP1A2 mRNA [3]) was “inhibited in a concentration-dependent manner”. The “effect on TCDD- and DMBA-induced CYP1B1 mRNA expression” value (CYP1B1 mRNA [4]) was “inhibited in a concentration-dependent manner”, the “effect on TCDD- and DMBA-induced CYP1A1 mRNA expression” value (CYP1A1 mRNA [5]) was “inhibited in a concentration-dependent manner” and the “effect on TCDD- and DMBA-induced CYP1A2 mRNA expression” value (CYP1A2 mRNA [6]) was “inhibited in a concentration-dependent manner”. For the same compound, the “effect on TCDD- and DMBA-induced CYP1B1 mRNA expression” value (CYP1B1 mRNA [7]) was “inhibited in a concentration-dependent manner”, the “effect on TCDD- and DMBA-stimulated hnCYP1A1 expression” value [8] was “abrogated the stimulatory effects” and the “level of activated AhR on co-treatment with TCDD (ChIP)” value [10] was 2.6 fold.
In the case of `COc1ccc(-c2cc(=S)ss2)cc1` [ADT, 5-[p-methoxyphenyl]-1,2-dithiole-3-thione], the “increases in the phase II enzymes catalase and glutathione reductase” value [11] is given as “less than 2 fold”.
In the case of `O=C(O)Cc1ccccc1Nc1c(Cl)cccc1Cl` [diclofenac], the “inhibition of TCDD” value [1] is reported as “not inhibited”.
For `Cc1c2ccccc2c(C)c2c1ccc1ccccc12` [DMBA], the “fold increase in hnCYP1A1 expression over DMSO control levels” value [12] was 12 fold, the “fold increase in CYP1B1 mRNA expression compared to DMSO controls” value (CYP1B1 mRNA [4]; TCDD 250 pmol, DMBA 1 μM) was 8.4 fold and the “fold increase in CYP1B1 mRNA expression compared to DMSO controls” value (CYP1B1 mRNA [7]; TCDD 250 pmol, DMBA 1 μM) was 2.5 fold.
For `CC1=C(CC(=O)O)c2cc(F)ccc2/C1=C\c1ccc([S+](C)[O-])cc1` (stereo not shown) [sulindac], the “inhibition of TCDD” value [1] was “not inhibited” and the “induction of EROD activity” value [1] was 4.45 +/− 0.09 pmoles/min/well.

Source: PMC2755634 (Clinical cancer research : an official journal of the …, 2009)
